Screens as filed in PubChem BioAssay.
STAT3 activator: STAT3 signaling activation; U3A cells, IL-6 STAT3-luciferase reporter, luminescence; 100% = signal with IL-6 EC80 alone; activation (% of control), % at 5.6 µM; 190,000 tested, 0.91% active;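 active = activation above the screen-wide mean of compound activation plus 3 SD, cut at about 130% in these data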
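Test system: Human STAT1-deficient U3A cells with stable STAT3-luciferase reporter | Also added: Interleukin-6, 33 ng/mL | Timing: Compound pre-incubation 1 h before IL-6, then 6 h stimulation at 37 °C | Technique: Luciferase reporter luminescence | Read-out: Percent of IL-6-only median luminescence | Benchmarks: IL-6-only wells as 100% reference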
STAT3 blocker: inhibitors of IL-6 induced STAT3 signaling | 190,000 tested, 0.89% active | inhibition, % at 5.5 µM | AID 862 | U3A cells, IL-6 STAT3-luciferase reporter, luminescence; host cell line lacks STAT1;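 active = inhibition above the mean inhibition across all screened compounds plus 3 SD, cut at about 44% in these data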
STAT1 inh: reduces IFN-gamma driven STAT1 reporter signal. NIH 3T3 STAT1-luciferase reporter, luminescence. inhibition, % at 5.5 µM. 200,000 tested, 0.35% active. AID 920;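 active = inhibition above a set limit, the mean inhibition across all tested compounds plus 3 SD, cut at about 34% in these data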
TRAIL sens C8: sensitizes caspase-8 expressing cells to TRAIL | 360,000 tested, 1% active | inhibition (viability loss, TRAIL sensitization), % at 10 µM | NB7+C8 cells + TRAIL, ATPlite viability luminescence | AID 624354;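 active = compounds causing at least 50% loss of cell viability in the single-dose screen, relative to plate controls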
PPC-1+TRAIL kill: compounds killing PPC-1 cancer cells with TRAIL present (potentiator screen, no TRAIL-free arm); PPC-1 cells + TRAIL, ATPLite viability luminescence; cell killing (% activity), % at 4 µM or 5 µM; 220,000 tested, 0.41% active; AID 1443;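 active = cell killing above 50% in the first pass at 4 µM, then a duplicate retest at 5 µM averaging 50% or more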
PPC1 cytotox: PPC-1 cell cytotoxicity. shares compounds with PPC-1+TRAIL kill. PPC-1 viability, ATPlite luminescence, overnight. cytotoxicity, % at 5 µM. 1,200 tested, 50% active;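 active = reconfirmed compounds whose average cytotoxicity reaches 50% or more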
A number is an active result; 0 = inactive; - = no result given. An excerpt weighted towards active compounds, which were near 1.8% of everything screened.

SMILES | STAT3 activator | STAT3 blocker | STAT1 inh | TRAIL sens C8 | PPC-1+TRAIL kill | PPC1 cytotox
CCc1sc(C(=O)Nc2nc(C)cs2)cc1C | - | - | - | 0 | - | -
N/C(=N\OS(=O)(=O)c1ccc(Cl)cc1)c1ccccn1 | 0 | 0 | 0 | 0 | - | -
Oc1ccccc1N=N/C(=N/Nc1ccccc1O)c1ccccc1 | - | - | - | 0 | - | -
CCN(CC)c1ccc(NC(=O)c2ccco2)cc1 | 0 | 0 | 0 | 62 | 58 | 61
O=C(Nc1ccc2[nH]ccc2c1)c1ccc(F)cc1 | - | - | - | 88 | 84 | 84
Fc1ccc(-c2nnc(NC3=NCCCCC3)o2)cc1 | 0 | 100 | 68 | 75 | 66 | 64
Cc1cc(C)c(NC(=O)CN(C)CC(=O)N(C)CC(=O)Nc2c(Cl)cccc2Cl)c(C)c1 | - | - | - | 0 | - | -
COc1ccc(NC(=O)CSc2nc(N)c3cc4c(nc3n2)CCCC4)cc1 | 0 | 0 | 0 | 0 | 0 | -
Cc1nc(-c2ccc(NC(=O)C3CC3)cc2)cs1 | - | - | - | 0 | - | -
COc1ccc(C(=O)Nc2ccc(C)cn2)c(OC)c1 | 0 | 105 | 82 | 91 | 88 | 88
CCn1cc(/C=C(\NC(=O)c2ccccc2)C(=O)N2CCOCC2)c2ccccc21 | - | - | - | 0 | - | -
COc1ccccc1CNc1nc(Oc2cccc(F)c2)c2sccc2n1 | - | - | - | 0 | - | -
O=C(COC(=O)CN1C(=O)c2ccccc2C1=O)Nc1ccc(S(=O)(=O)N2CCCC2)cc1 | 0 | 0 | 0 | 0 | 0 | 0
Cc1cc(OC(C)C(=O)N2CCN(c3ccc(F)cc3)CC2)c2c(C)c(C)c(=O)oc2c1 (stereo not given) | - | - | - | 0 | - | -
CCCCN(CC)C(=O)c1cc2cc3ccc(OC)cc3nc2o1 | 0 | 0 | 0 | 0 | 0 | -
CCOc1ccc(C(=O)Nc2nnc(NC(=S)Nc3ccccc3)s2)cc1 | 0 | 0 | 0 | 55 | 0 | 0
CC(c1nnc(SCC(=O)Nc2cc([N+](=O)[O-])ccc2F)n1Cc1ccccc1)N(C)C (stereo not given) | - | - | - | 0 | - | -
Cc1cc(C)c2c(N)c(C(=O)Nc3nccs3)sc2n1 | 0 | 58 | 48 | 81 | 82 | 81
COC(=O)c1sc(NC(=O)c2cc3c(s2)CCCC3)nc1C | 0 | 0 | 0 | 0 | 0 | -
Cc1cc(C(=O)NC2CCCN(Cc3ccc(Cl)cc3)C2)n(C)n1 (stereo not given) | - | - | - | 0 | - | -
CCCS(=O)(=O)NC(=O)C1(C)CCCN(C(=O)c2ccccc2OC)C1 (stereo not given) | - | - | - | 0 | - | -
O=C(NCCCN1CCOCC1)C1CCN(S(=O)(=O)c2ccccc2)CC1 | - | - | - | 0 | - | -
Nc1nn2cc(-c3ccccc3)nc2c2ccccc12 | 135 | 0 | 0 | 56 | 0 | 51
O=C(O)c1ccc2ncsc2c1 | - | - | - | 0 | 0 | -
O=C(/C=C/c1ccc(Br)cc1)NC(=O)c1ccccc1O | 0 | 0 | 0 | 63 | 62 | 62
SMILES | STAT3 activator | STAT3 blocker | STAT1 inh | TRAIL sens C8 | PPC-1+TRAIL kill | PPC1 cytotox
CN(C(=O)c1cccc(Nc2ccc(-c3ccc4c(c3)OCCO4)nn2)c1)C1CCCCC1 | 0 | 0 | 0 | 68 | 53 | 55
COc1ccc(C(=O)NNC(=O)c2ccccn2)cc1 | 0 | 99 | 92 | 89 | 86 | 81
CCc1cccc(C)c1NC(=O)CSc1nnc(C)o1 | - | - | - | 0 | - | -
Cc1ccc(OCC(=O)Nc2ccc(N3CCN(S(C)(=O)=O)CC3)cc2)c(C)c1 | 0 | 0 | 0 | 0 | 0 | -
Nc1ccn([C@@H]2O[C@H](CO)[C@@H](O)[C@@H]2O)c(=O)n1 | 0 | 0 | 0 | 0 | 0 | -
COc1ccc(NC(=O)CN2C(=O)C(c3ccccc3)=NC23CCCCCC3)cc1 | 0 | 0 | 0 | 0 | 0 | -
Nc1cccc(-c2nc3ccc(N)cc3s2)c1 | 0 | 0 | 0 | 70 | 74 | 72
O=C1/C(=N\S(=O)(=O)c2cccs2)C([n+]2ccccc2)=C([O-])c2ccccc21 | - | - | - | 0 | 0 | -
Cc1cc(C)cc(NC(=S)N2CCN(S(C)(=O)=O)CC2)c1 | - | - | - | 0 | - | -
O=C(Nc1ccc2[nH]ccc2c1)c1ccccc1 | - | - | - | 84 | 81 | 73
COc1cc(NC(=O)Nc2nnc([C@@H]3C[C@H](O)[C@@H](CO)O3)s2)cc(OC)c1OC | - | - | - | 0 | - | -
COc1ccc(C(=O)Nc2ccc(/C(C)=N/NC(=O)c3ccncc3)cc2)cc1 | - | - | - | 0 | - | -
Cc1ccc(Sc2ncnc3onc(C)c23)c(C)c1 | 0 | 0 | 0 | 0 | 0 | 0
CCOc1ccc(-c2cc(C(=O)N3CCN(c4ccccn4)CC3)c3ccccc3n2)cc1 | 0 | 0 | 0 | 89 | 81 | 82
COc1cccc(C=Nc2ccc(N3CCOCC3)cc2)c1O | - | - | - | 0 | - | -
O=C(CN1C(=O)c2ccccc2S1(=O)=O)c1ccc2c(c1)OCCCO2 | - | - | - | 91 | 86 | 86
Cc1cc(OC(=O)c2ccc(S(=O)(=O)N3CCOCC3)cc2)c([N+](=O)[O-])c(=O)[nH]1 | 0 | 0 | 0 | 0 | 0 | 0
COc1ccc(N2CCN(Cc3oc(CO)cc(=O)c3O)CC2)cc1 | 0 | 0 | 0 | 0 | 0 | 0
O=C(CN1C(=O)c2ccccc2S1(=O)=O)c1ccc2c(c1)OCCO2 | - | - | - | 85 | 84 | 82
O=c1cc(-c2ccc(O)c(O)c2)oc2c1ccc1ccccc12 | - | - | - | 0 | - | -
CC1(c2ccccc2Br)NC(=O)N(CC(=O)Nc2ccc(S(N)(=O)=O)cc2)C1=O (stereo not given) | - | - | - | 0 | - | -
CC(C)Cn1c(SCC(=O)NCc2ccc(Cl)cc2)nnc1-c1cccc(S(=O)(=O)N2CCOCC2)c1 | 0 | 0 | 0 | 0 | 0 | 0
Cc1ccc(/C=N\Nc2nc3ccc(Cl)cc3[nH]2)o1 | 0 | 0 | 0 | 0 | 0 | 0
Cc1cc(OCc2cc(C(=O)NC(C)c3c(C)nn(C)c3C)no2)cc(C)c1Cl (stereo not given) | - | - | - | 0 | - | -
CCCn1c(SCC(=O)NC(C)(C)C)nnc1-c1ccco1 | 0 | 0 | 0 | 0 | 0 | -
SMILES | STAT3 activator | STAT3 blocker | STAT1 inh | TRAIL sens C8 | PPC-1+TRAIL kill | PPC1 cytotox
O=c1cc(-c2ccccc2)oc2cccc(O)c12 | - | - | - | 0 | - | -
COCCCN(C(=O)CSCC(=O)Nc1cccc(C)c1)c1c(N)n(Cc2ccccc2)c(=O)[nH]c1=O | - | - | - | 0 | - | -
O=C(O)c1cc(-c2ccc3c(c2)OCO3)nc2ccccc12 | 0 | 0 | 0 | 0 | 0 | -
O=C(CBr)c1ccc([N+](=O)[O-])c(CS(=O)(=O)c2ccc(Cl)cc2)c1 | - | - | - | 0 | - | -
O=C1c2cccc3c([N+](=O)[O-])ccc(c23)C(=O)N1Cc1cccnc1 | 0 | 0 | 0 | 0 | 0 | 0
N#CC1=C(N)Oc2cc(N)ccc2C1c1cccc(F)c1 (stereo not given) | - | - | - | 0 | - | -
C(=N\Nc1nc2ccccc2[nH]1)/c1cccc2nccnc12 | - | - | - | 0 | 0 | -
Cc1nc(CN2CCN(C(=O)NC3(c4ccccc4)CC3)CC2)cs1 | 0 | 0 | 0 | 0 | 0 | 0
N#Cc1ccccc1Oc1ccccc1C=O | 0 | 0 | 0 | 0 | 0 | -
N/C(=N\OC(=O)c1ccc(Cl)c(Cl)c1)c1ccccn1 | 0 | 0 | 0 | 66 | 0 | 0
